Reference: ChEMBL document CHEMBL1142099, “Paecilodepsipeptide A, an antimalarial and antitumor Cyclohexadepsipeptide from the insect pathogenic fungus Paecilomyces cinnamomeus BCC 9616” (J Nat Prod, 2007)
Active and inactive are the calls of the source. The calls are words filed in the database; no cut-off is given here.

Tests used:
[1] = test system: KB; assay: Cytotoxicity against human KB cells; assay type: cell-based; settings: for Activity: human, kb
In short: (§1)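 Colorimetric cytotoxicity assay on KB (oral human epidermoid carcinoma), BC (human breast cancer) and Vero (African green monkey kidney fibroblast) cells; IC50 determined, Vero tested up to 67 µM (50 µg/mL). Ellipticine used as reference standard.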

[2] = Cytotoxicity against human BC cells; assay type: cell-based; settings: for Activity: human, bc; in short: as §1
[3] = test system: Plasmodium falciparum; assay: Antimalarial activity against Plasmodium falciparum K1; assay type: functional, organism-based
In short: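 P. falciparum K1 (multidrug-resistant strain) tested by microculture radioisotope technique; IC50 determined. Dihydroartemisinin used as reference standard.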

[4] = test system: Vero; assay: Cytotoxicity against African green monkey Vero cells upto 67 uM; assay type: cell-based; settings: chlorocebus sabaeus; in short: as §1

Structure (SMILES)	IC50 ([1]; Homo sapiens, KB) [µM]	IC50 ([2]; Homo sapiens, BC) [µM]	IC50 [3] [µM]	Activity [4]	Activity [1]	Activity [2]	Activity [3]
CC(C)=CCOc1ccc(C[C@H]2NC(=O)[C@@H](C)NC(=O)[C@@H](Cc3ccc(O)cc3)NC(=O)CNC(=O)[C@H](C)NC(=O)[C@H](Cc3ccccc3)OC2=O)cc1 [PAECILODEPSIPEPTIDE A]	5.9	6.6	4.9	Not Active			
CC(C)=CCOc1ccc(C[C@@H](NC(=O)[C@@H](C)NC(=O)[C@@H](Cc2ccc(O)cc2)NC(=O)CNC(=O)[C@H](C)NC(=O)[C@@H](O)Cc2ccccc2)C(=O)O)cc1 [PAECILODEPSIPEPTIDE B]				Not Active	Not Active	Not Active	inactive
COC(=O)[C@@H](Cc1ccc(OCC=C(C)C)cc1)NC(=O)[C@@H](C)NC(=O)[C@@H](Cc1ccc(O)cc1)NC(=O)CNC(=O)[C@H](C)NC(=O)[C@@H](O)Cc1ccccc1 [PAECILODEPSIPEPTIDE C]				Not Active	Not Active	Not Active	inactive
